# Laboratory results reported in PubChem BioAssay AID493249 (Broad Institute, 2011).
# pIC50: −log10 of the molar value. Where “and” joins values, the source holds several entries; their conditions need not be identical. Equal entries are not always repeated. Calls of active or inactive are those of the source.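 How the source made its calls: active means compounds lowering cell viability with a fitted IC50 within ten times their top tested dose; inconclusive means flat viability loss of 30 to 70 percent, or poor fit; inactive means the rest.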
# What was measured:
# [1] = toxicity in U2OS HRE-luc reporter cells, dose response, cytotoxicity control for HIF pathway activator project, cell-based, dry powder, set 7 (AID 493249); conditions: U2OS HRE-luc cells, viability toxicity counter-screen, CellTiter-Glo; at 38 µM (top of the series)
# In short: (§1)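 measured by = CellTiter-Glo luminescence | assay system = human osteosarcoma U2OS cells stably expressing 3×HRE-luciferase reporter | medium = phenol red-free DMEM, 10% FBS, no hygromycin | incubation = 24 h cell attachment, then 24 h compound exposure, 37 °C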
# [2] = system: U2OS HRE-luc cells, viability toxicity counter-screen, CellTiter-Glo; assay: as above
# In short: as §1
SMILES,"activity change, negative = toxicity [1]",IC50 [2],pIC50 [2]
c1ccc(-c2cnc(Nc3nc(-c4ccccn4)nnc3-c3ccccc3)s2)cc1,1.53% (inactive),–,–
OCCCNc1nc(-c2ccccn2)nnc1-c1ccccc1,4.98% (inactive),–,–
COc1ccc(CNc2nc(-c3ccccn3)nnc2-c2ccccc2)cc1,-2.05% (inactive),–,–
O=C(Nc1ncc2ccccc2n1)c1cc(-c2ccccc2)on1,-4.1% (inactive),–,–
CC(C)(C)CCNc1nc(-c2ccccn2)nnc1-c1ccccc1,-13% (inactive) and -32.8% (inactive),–,–
O=C(c1cc(-c2ccccc2)on1)N1CCC(CO)CC1,1.17% (inactive),–,–
Cc1ccc(CNC(=O)c2cc(-c3ccccc3)on2)cc1,1.57% (inactive),–,–
CN(C)CCNC(=O)c1cc(-c2ccccc2)on1,14.4% (inactive),–,–
O=C(Nc1nc2ccccc2s1)c1cc(-c2ccccc2)on1,-1.46% (inactive),–,–
CC(Nc1nc(-c2ccccn2)nnc1-c1ccccc1)c1ccccc1 (centres undefined),0.427% (inactive),–,–
c1ccc(-c2nnc(-c3ccccn3)nc2N2CCC(c3ccccc3)C2)cc1 (centres undefined),-24.1% (inactive),–,–
COc1ccccc1N1CCN(Cc2ccc(O)c3ncccc23)CC1,-18.6% (inactive),–,–
O=C(NCCCn1ccnc1)c1cc(-c2ccccc2)on1,-7.78% (inactive),–,–
Cc1cccc(CNC(=O)c2cc(-c3ccccc3)on2)c1,-1.11% (inactive),–,–
O=C(c1cc(-c2ccccc2)on1)N1CCN(c2ccncc2)CC1,–,> 38 µM (inactive),–
Oc1ccc(CNC2CCc3ccccc32)c2cccnc12 (centres undefined),-17.9% (inactive),–,–
CN1CCN(c2nc(-c3ccccn3)nnc2-c2ccccc2)CC1,-13.4% (inactive),–,–
O=C(NC1CCc2ccccc2C1)c1cc(-c2ccccc2)on1 (centres undefined),-10.6% (inactive),–,–
O=C(NCCCCO)c1cc(-c2ccccc2)on1,-16.3% (inactive),–,–
Cn1c(NC(=O)c2cc(-c3ccccc3)on2)nc2ccccc21,-0.865% (inactive),–,–
c1ccc(-c2nnc(-c3ccccn3)nc2NCCc2ccccn2)cc1,4.22% (inactive),–,–
O=C(NCCCN1CCOCC1)c1cc(-c2ccccc2)on1,0.736% (inactive),–,–
Oc1ccc(CNC2Cc3ccccc3C2)c2cccnc12,0.726% (inactive),–,–
c1ccc(-c2nnc(Nc3nc(-c4ccccn4)nnc3-c3ccccc3)s2)cc1,–,> 38 µM (inactive),–
Cc1ccc(NC(=O)c2cc(-c3ccccc3)on2)cn1,-11.1% (inactive),–,–
CN1CCN(C(=O)c2cc(-c3ccccc3)on2)CC1,3.42% (inactive),–,–
OCC1CCN(Cc2ccc(O)c3ncccc23)CC1,-25% (inactive),–,–

SMILES,"activity change, negative = toxicity [1]",IC50 [2],pIC50 [2]
O=C(Nc1cnc2ccccc2c1)c1cc(-c2ccccc2)on1,0.164% (inactive),–,–
c1ccc(-c2nnc(-c3ccccn3)nc2NCCN2CCOCC2)cc1,-9.28% (inactive),–,–
Oc1ccc(CN2CCc3ccccc3C2)c2cccnc12,-16.2% (inactive),–,–
c1ccc(-c2nnc(-c3ccccn3)nc2N2CCC(N3CCOCC3)CC2)cc1,–,> 38 µM (inactive),–
Cc1cccc(CNc2nc(-c3ccccn3)nnc2-c2ccccc2)c1,-16.7% (inactive),–,–
c1ccc(CCNc2nc(-c3ccccn3)nnc2-c2ccccc2)cc1,-5.99% (inactive),–,–
Cc1ccccc1CNC(=O)c1cc(-c2ccccc2)on1,-4.19% (inactive),–,–
O=C(c1cc(-c2ccccc2)on1)N1CCc2cccnc21,-7.75% (inactive),–,–
CC(C)(C)OC(=O)N1CCN(Cc2ccc(O)c3ncccc23)CC1,6.17% (inactive),–,–
c1ccc(-c2nnc(-c3ccccn3)nc2NCC2CC2)cc1,8.28% (inactive),–,–
O=C(NCC1CCCCC1)c1cc(-c2ccccc2)on1,0.869% (inactive),–,–
O=C(Nc1ccc2ccccc2n1)c1cc(-c2ccccc2)on1,9.02% (inactive),–,–
C[C@@H](Nc1nc(-c2ccccn2)nnc1-c1ccccc1)c1ccccc1,-13.6% (inactive),–,–
Cc1ccc(CNc2nc(-c3ccccn3)nnc2-c2ccccc2)cc1,-15.4% (inactive),–,–
Cc1cccc(Nc2nc(-c3ccccn3)nnc2-c2ccccc2)n1,-12.6% (inactive),–,–
O=C(c1cc(-c2ccccc2)on1)N1CCC(N2CCCC2)CC1,-8.3% (inactive),–,–
O=C(Nc1ncc(-c2ccccc2)o1)c1cc(-c2ccccc2)on1,1.41% (inactive),–,–
O=C(NCCN1CCCCC1)c1cc(-c2ccccc2)on1,–,> 38 µM (inactive),–
CC1CN(Cc2ccc(O)c3ncccc23)CC(C)O1 (centres undefined),–,> 38 µM (inactive),–
O=C(Nc1nc(-c2ccccc2)cs1)c1cc(-c2ccccc2)on1,13.9% (inactive),–,–
O=C(NCCN1CCOCC1)c1cc(-c2ccccc2)on1,-16.1% (inactive),–,–
c1ccc(-c2nnc(-c3ccccn3)nc2Nc2nc3ccccc3s2)cc1,–,> 38 µM (inactive),–
c1ccc(-c2csc(Nc3nc(-c4ccccn4)nnc3-c3ccccc3)n2)cc1,–,> 38 µM (inactive),–
c1ccc(-c2nnc(-c3ccccn3)nc2NCc2cccnc2)cc1,40.2% (inactive),–,–
CCCCNC(=O)c1cc(-c2ccccc2)on1,-11.5% (inactive),–,–
O=C(NCCCO)c1cc(-c2ccccc2)on1,-3.27% (inactive),–,–
c1ccc(-c2cccc(CNc3nc(-c4ccccn4)nnc3-c3ccccc3)c2)cc1,-2.36% (inactive),–,–

SMILES,"activity change, negative = toxicity [1]",IC50 [2],pIC50 [2]
CC(C)(C)CCNC(=O)c1cc(-c2ccccc2)on1,-7.02% (inactive),–,–
c1ccc(-c2nnc(-c3ccccn3)nc2NCC2CCCCC2)cc1,-26% (inactive),–,–
CN(C)c1nc(-c2ccccn2)nnc1-c1ccccc1,2.11% (inactive),–,–
OCC1CCN(c2nc(-c3ccccn3)nnc2-c2ccccc2)CC1,-13.9% (inactive),–,–
COc1cccc(CNc2nc(-c3ccccn3)nnc2-c2ccccc2)c1,-14.9% (inactive),–,–
Cn1c(-c2ccccc2)cnc1Nc1nc(-c2ccccn2)nnc1-c1ccccc1,–,–,4.46
Oc1ccc(CN2CCC3CCCCC3C2)c2cccnc12 (centres undefined),–,> 38 µM (inactive),–
O=C(c1cc(-c2ccccc2)on1)N1CCC(N2CCOCC2)CC1,-9.91% (inactive),–,–
C=CCNc1nc(-c2ccccn2)nnc1-c1ccccc1,3.09% (inactive),–,–
O=C(Nc1cn2ccccc2n1)c1cc(-c2ccccc2)on1,-3.68% (inactive),–,–
Cc1cccc(NC(=O)c2cc(-c3ccccc3)on2)n1,-0.352% (inactive),–,–
N#CC1(c2ccccc2)CCN(Cc2ccc(O)c3ncccc23)CC1,7.2% (inactive),–,–
c1ccc(-c2nnc(-c3ccccn3)nc2NCc2ccccn2)cc1,–,> 38 µM (inactive),–
c1ccc(-c2nnc(-c3ccccn3)nc2NCCCN2CCOCC2)cc1,11% (inactive),–,–
c1ccc(-c2nnc(-c3ccccn3)nc2NCC2CCOCC2)cc1,20.8% (inactive),–,–
Clc1cccc(CNc2nc(-c3ccccn3)nnc2-c2ccccc2)c1,2.17% (inactive),–,–
O=C(NC1Cc2ccccc2C1)c1cc(-c2ccccc2)on1,-13.3% (inactive),–,–
c1ccc(-c2nnc(-c3ccccn3)nc2N2CCC(C3CCCCC3)C2)cc1 (centres undefined),14.5% (inactive),–,–
Oc1ccc(CN2CCC(Cc3ccccc3)CC2)c2cccnc12,-14.5% (inactive),–,–
O=C(NCC1CC1)c1cc(-c2ccccc2)on1,-6.03% (inactive),–,–
O=C(NCc1ccccc1)c1cc(-c2ccccc2)on1,-7.7% (inactive),–,–
Cc1ccccc1CNc1nc(-c2ccccn2)nnc1-c1ccccc1,-17.6% (inactive),–,–
O=C(Nc1nnc(-c2ccccc2)s1)c1cc(-c2ccccc2)on1,-7.07% (inactive),–,–
Cn1c(-c2ccccc2)cnc1NC(=O)c1cc(-c2ccccc2)on1,-8.92% (inactive),–,–
c1ccc(-c2nnc(-c3ccccn3)nc2N2CCN(c3ccncc3)CC2)cc1,–,> 38 µM (inactive),–
